Reference: ChEMBL document CHEMBL3352420, “Discovery of 2-pyridylureas as glucokinase activators” (J Med Chem, 2014)
≈ marks a conversion by molar mass, not a printed value. One block for each compound: values may come before it.

Key:
Hexokinase-4 [1] = molecular target: T1, Hexokinase-4 (Homo sapiens, UniProt P35557); test: Activation of purified human glucokinase isoform 3 (13 to 466 aa) using 5 mM glucose by spectrophotometry in presence of NAD+ and glucose 6-phosphate dehydrogenase in presence of 4% HSA; conditions: read-out: EC50
T1 sequence (P35557 whole entry): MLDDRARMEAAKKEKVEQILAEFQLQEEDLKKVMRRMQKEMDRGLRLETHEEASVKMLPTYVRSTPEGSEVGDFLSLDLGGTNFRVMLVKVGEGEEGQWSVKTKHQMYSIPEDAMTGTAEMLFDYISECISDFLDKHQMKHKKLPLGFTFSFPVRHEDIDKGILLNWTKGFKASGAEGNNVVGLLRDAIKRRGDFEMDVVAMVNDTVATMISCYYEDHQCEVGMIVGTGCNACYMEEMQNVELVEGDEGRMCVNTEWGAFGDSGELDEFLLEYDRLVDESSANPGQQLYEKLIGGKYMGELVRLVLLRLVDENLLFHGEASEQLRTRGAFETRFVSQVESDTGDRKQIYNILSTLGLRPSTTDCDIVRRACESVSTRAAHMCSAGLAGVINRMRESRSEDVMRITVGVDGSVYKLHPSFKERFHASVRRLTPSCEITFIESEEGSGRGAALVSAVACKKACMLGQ

Hexokinase-4 [2] = molecular target: T1, Hexokinase-4; test: Activation of purified human glucokinase isoform 3 (13 to 466 aa) using 5 mM glucose by spectrophotometry in presence of NAD+ and glucose 6-phosphate dehydrogenase
[3] = Extraction ratio in mouse liver microsomes at 1 uM up to 20 mins by LC-MS/MS analysis; format: ADME; conditions: read-out: ERH
[4] = Extraction ratio in human liver microsomes at 1 uM up to 20 mins by LC-MS/MS analysis; format: ADME; conditions: read-out: ERH
[5] = AUC (infinity) in fed CD-1 mouse at 10 mg/kg, po as single dose; format: ADME, organism-based; design: time infinity, dose 10 mg/kg, route oral; conditions: plasma
Method in brief: (§1)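 Male CD-1 mice, fed, given a single 10 mg/kg oral dose as a suspension in aqueous 1% CMC/0.05% Tween 80 (w/v). Parameters are calculated from arithmetic mean plasma concentrations, n = 3 per time point.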

Mus musculus [6] = test: Antidiabetic activity in C57BL/6 mouse assessed as minimum glucose level at 30 mg/kg, po measured at 2 hrs by oral glucose tolerance test relative to control; format: functional
Method in brief: (§2)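 Dose–response oral glucose tolerance test in C57BL/6 mice at 3, 10 and 30 mg/kg po. Glucose AUC reduction is reported with p < 0.05 significance. Glucose min is the lowest glucose at the 2 h time point for any animal, n = 8.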

[7] = Plasma protein binding in human; format: ADME, cell-free; conditions: read-out: PPB (converted)
[8] = Plasma concentration in C57BL/6 mouse at 30 mg/kg, po measured at 2.5 hrs; format: ADME, organism-based; design: dose 30 mg/kg, route oral
Method in brief: (§3)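 C57BL/6 mice in the OGTT study, dosed orally at 3, 10 or 30 mg/kg. Plasma concentrations are means at 2.5 h postdose, n = 8 per dose group.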

Mus musculus [9] = test: Antidiabetic activity in ob/ob mouse assessed as reduction in fasting blood glucose at 3 mg/kg, po bid for 14 days by oral glucose tolerance test (reference value: 187.9 mg/dL); format: functional; conditions: dose 100 mg/kg, in the assay text read “at 100 mg/kg” for “at 3 mg/kg”
Method in brief: (§4)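 ob/ob mice dosed orally b.i.d. at 3, 30 and 100 mg/kg for 14 days. On day 14 an OGTT is run, with fasting blood glucose read at −0.5 h and glucose excursion as AUC reduction. Significance is taken at p < 0.05.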

Mus musculus [10] = test: Antidiabetic activity in C57BL/6 mouse assessed as reduction in glucose AUC level at 3 mg/kg, po by oral glucose tolerance test relative to control; format: functional; design: scale not given: the % may be the effect or the level left; method in brief: as §2
Mus musculus [11] = test: Antidiabetic activity in C57BL/6 mouse assessed as reduction in glucose AUC level at 30 mg/kg, po by oral glucose tolerance test relative to control; format: functional; design: scale not given: the % may be the effect or the level left; method in brief: as §2
[12] = Volume of distribution at steady state in fed CD-1 mouse at 1 mg/kg, iv as single dose; format: ADME, organism-based; design: dose 1 mg/kg, route intravenous; conditions: in vivo, read-out: Vdss
Method in brief: (§5)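 Male CD-1 mice, fed, given a single 1 mg/kg iv dose as a solution in 40% PEG400/20% EtOH/40% saline (v/v). Parameters are calculated from arithmetic mean plasma concentrations, n = 3 per time point.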

[13] = AUClast in fed CD-1 mouse at 10 mg/kg, po as single dose; format: ADME, organism-based; design: time 0 - last, dose 10 mg/kg, route oral; conditions: plasma; method in brief: as §1
[14] = AUC (infinity) in fed CD-1 mouse at 1 mg/kg, iv as single dose; format: ADME, organism-based; design: time infinity, dose 1 mg/kg, route intravenous; conditions: plasma; method in brief: as §5
[15] = Plasma concentration in C57BL/6 mouse at 10 mg/kg, po measured at 2.5 hrs; format: ADME, organism-based; design: dose 10 mg/kg, route oral; method in brief: as §3
[16] = Plasma concentration in C57BL/6 mouse at 3 mg/kg, po measured at 2.5 hrs; format: ADME, organism-based; design: dose 3 mg/kg, route oral; method in brief: as §3
[17] = Cmax in fed CD-1 mouse at 10 mg/kg, po as single dose; format: ADME, organism-based; design: dose 10 mg/kg, route oral; conditions: in vivo; method in brief: as §1
[18] = Extraction ratio in fed CD-1 mouse at 1 mg/kg, iv as single dose; format: ADME, organism-based; design: dose 1 mg/kg, route intravenous; conditions: in vivo, read-out: ERH
Method in brief: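 Male CD-1 mice, fed, given a single 1 mg/kg iv dose in 40% PEG400/20% EtOH/40% saline (v/v). Extraction ratio is calculated from clearance using a mouse hepatic blood flow of 90 mL min−1 kg−1. Plasma concentrations are arithmetic means, n = 3 per time point.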

[19] = Solubility of the compound at pH 7.4; format: physicochemical; conditions: buffer
[20] = Fraction unbound in human plasma; format: ADME, cell-free
Mus musculus [21] = test: Antidiabetic activity in ob/ob mouse assessed as reduction in glucose excursion at 30 mg/kg, po bid for 14 days by oral glucose tolerance test; format: functional; design: scale not given: the % may be the effect or the level left; method in brief: as §4
Mus musculus [22] = test: Antidiabetic activity in ob/ob mouse assessed as reduction in glucose excursion at 100 mg/kg, po bid for 14 days by oral glucose tolerance test; format: functional; design: scale not given: the % may be the effect or the level left; method in brief: as §4
[23] = Solubility of the compound at pH 1.2; format: physicochemical; conditions: buffer
[24] = Permeability across pig LLC-PK cells; format: ADME, cell-based, Sus scrofa
[25] = Oral bioavailability in fed CD-1 mouse at 10 mg/kg as single dose; format: ADME, organism-based; conditions: in vivo; method in brief: as §1
[26] = Half life in fed CD-1 mouse at 1 mg/kg, iv as single dose; format: ADME, organism-based; design: dose 1 mg/kg, route intravenous; conditions: in vivo; method in brief: as §5
[27] = Clearance in fed CD-1 mouse at 1 mg/kg, iv as single dose; format: ADME, organism-based; design: dose 1 mg/kg, route intravenous; conditions: in vivo; method in brief: as §5
[28] = Solubility of the compound at pH 6.5; format: physicochemical; conditions: buffer
[29] = AUClast in fed CD-1 mouse at 1 mg/kg, iv as single dose; format: ADME, organism-based; design: time 0 - last, dose 1 mg/kg, route intravenous; conditions: plasma; method in brief: as §5
Mus musculus [30] = test: Antidiabetic activity in C57BL/6 mouse assessed as reduction in glucose AUC level at 10 mg/kg, po by oral glucose tolerance test relative to control; format: functional; design: scale not given: the % may be the effect or the level left; method in brief: as §2
[31] = Tmax in fed CD-1 mouse at 10 mg/kg, po as single dose; format: ADME, organism-based; design: dose 10 mg/kg, route oral; conditions: in vivo; method in brief: as §1
[32] = Plasma protein binding in mouse; format: ADME; conditions: read-out: PPB (converted)
Mus musculus [33] = test: Antidiabetic activity in ob/ob mouse assessed as reduction in glucose excursion at 3 mg/kg, po bid for 14 days by oral glucose tolerance test; format: functional; design: scale not given: the % may be the effect or the level left; method in brief: as §4

SMILES: CNC(=O)Nc1ncc(Sc2ccccn2)cc1Oc1cccnc1C
hepatic extraction ratio at 20 min, 1 µM [3]: 0.68 | hepatic extraction ratio at 20 min, 1 µM [4]: 0.37 | EC50 (Hexokinase-4 [1]): 1850 nM | EC50 (Hexokinase-4 [2]): 262 nM

SMILES: CNC(=O)Nc1ncc(SCc2ccccc2)cc1Oc1cccnc1C
hepatic extraction ratio at 20 min, 1 µM [3]: 0.93 | hepatic extraction ratio at 20 min, 1 µM [4]: 0.93 | EC50 (Hexokinase-4 [1]): 1170 nM | EC50 (Hexokinase-4 [2]): 172 nM

SMILES: CNC(=O)Nc1ncc(SCCCOC)cc1Oc1cccnc1C
AUC(0-inf) [5]: 5240 ng·h/mL | Activity (Mus musculus [6]): 73 mg/dL | fraction unbound [7]: 0.38 | concentration at 2.5 h [8]: 633 ng/mL | Activity (Mus musculus [9]): 125.9 mg/dL | hepatic extraction ratio at 20 min, 1 µM [3]: 0.34 | Activity (Mus musculus [10]): 8% | Activity (Mus musculus [11]): 30.8% | Vd [12]: 1.98 L/kg | hepatic extraction ratio at 20 min, 1 µM [4]: 0.32 | AUC(0-t) [13]: 5030 ng·h/mL | AUC(0-inf) [14]: 773 ng·h/mL | concentration at 2.5 h [15]: 178 ng/mL | concentration at 2.5 h [16]: 46 ng/mL | EC50 (Hexokinase-4 [1]): 311 nM | Cmax [17]: 2320 ng/mL | hepatic extraction ratio [18]: 0.239 | solubility [19]: 282 µg/mL (≈ 778 µM) | EC50 (Hexokinase-4 [2]): 182 nM | fraction unbound [20]: 0.4 | Activity (Mus musculus [21]): 33.3% | Activity (Mus musculus [22]): 30.8% | solubility [23]: > 1000 µg/mL | permeability [24]: permeable | bioavailability [25]: 67.8% | half-life [26]: 2.67 h | clearance [27]: 21.5 mL/min/kg | solubility [28]: 45 µg/mL (≈ 124 µM) | AUC(0-t) [29]: 762 ng·h/mL | Activity (Mus musculus [30]): 28.6% | Tmax [31]: 0.5 h | fraction unbound [32]: 0.26 | Activity (Mus musculus [33]): 18.4%

SMILES: CNC(=O)Nc1ncc(SCC2CCOCC2)cc1Oc1cccnc1C
hepatic extraction ratio at 20 min, 1 µM [3]: 0.43 | hepatic extraction ratio at 20 min, 1 µM [4]: 0.48 | EC50 (Hexokinase-4 [1]): 436 nM | EC50 (Hexokinase-4 [2]): 317 nM

SMILES: CNC(=O)Nc1ncc(SC2CCOCC2)cc1Oc1cccnc1C
hepatic extraction ratio at 20 min, 1 µM [3]: 0.3 | hepatic extraction ratio at 20 min, 1 µM [4]: 0.47 | EC50 (Hexokinase-4 [1]): 233 nM | EC50 (Hexokinase-4 [2]): 336 nM

SMILES: CNC(=O)Nc1ncc(SC2CCN(C(=O)OC(C)(C)C)CC2)cc1Oc1cccnc1C
hepatic extraction ratio at 20 min, 1 µM [3]: 0.9 | hepatic extraction ratio at 20 min, 1 µM [4]: 0.95 | EC50 (Hexokinase-4 [1]): 550 nM | EC50 (Hexokinase-4 [2]): 132 nM

SMILES: CNC(=O)Nc1ncc(SC2CCN(S(C)(=O)=O)CC2)cc1Oc1cccnc1C
hepatic extraction ratio at 20 min, 1 µM [3]: 0.32 | hepatic extraction ratio at 20 min, 1 µM [4]: 0.5 | EC50 (Hexokinase-4 [1]): 248 nM | EC50 (Hexokinase-4 [2]): 195 nM

The next lines start with the values.

EC50 (Hexokinase-4 [1]): 1530 nM | EC50 (Hexokinase-4 [2]): 172 nM
SMILES: CCc1ncccc1Oc1cc(Sc2ccccn2)cnc1NC(=O)NCc1ccc(O)cc1

hepatic extraction ratio at 20 min, 1 µM [3]: 0.83 | hepatic extraction ratio at 20 min, 1 µM [4]: 0.45 | EC50 (Hexokinase-4 [1]): 472 nM | EC50 (Hexokinase-4 [2]): 319 nM
SMILES: CCn1nccc1Oc1cc(Sc2ccccn2)cnc1NC(=O)NC

EC50 (Hexokinase-4 [1]): 345 nM | EC50 (Hexokinase-4 [2]): 2240 nM
SMILES: CNC(=O)Nc1ncc(Sc2ccccn2)cc1Oc1c(C)n[nH]c1C

EC50 (Hexokinase-4 [1]): 9300 nM | EC50 (Hexokinase-4 [2]): 3090 nM
SMILES: CNC(=O)Nc1ncc(SCc2ccccn2)cc1Oc1cccnc1C

hepatic extraction ratio at 20 min, 1 µM [3]: 0.19 | hepatic extraction ratio at 20 min, 1 µM [4]: 0.15 | EC50 (Hexokinase-4 [1]): 714 nM | EC50 (Hexokinase-4 [2]): 550 nM
SMILES: CNC(=O)Nc1ncc(SCCCO)cc1Oc1cccnc1C

hepatic extraction ratio at 20 min, 1 µM [3]: 0.33 | hepatic extraction ratio at 20 min, 1 µM [4]: 0.44 | EC50 (Hexokinase-4 [1]): 196 nM | EC50 (Hexokinase-4 [2]): 111 nM
SMILES: CNC(=O)Nc1ncc(SC2CCN(C(C)=O)CC2)cc1Oc1cccnc1C
